Key:
Rattus norvegicus [1] = assay: Toxicity in Sprague-Dawley rat mononeuropathy pain model assessed as effect on contralateral paw pressure at 1 mg/kg, po after 30 mins by paw pressure test; assay type: organism-based; parameters: dose 1 mg/kg, route oral; conditions: in vivo, 0.5 h
Procedure, shortened: (§1)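 Same sciatic-ligation rat model, 14 days after surgery. Threshold measured on the non-operated contralateral hind paw by analgesimeter at 32 g/s; first-struggle endpoint; 250 g cut-off; pretest rats outside 40–75 g rejected. Compound given po in 10 ml/kg; readings at 15, 30 and 45 min.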

Rattus norvegicus [2] = assay: Antinociceptive activity in Sprague-Dawley rat mononeuropathy pain model assessed as increase in injured paw pressure at 60 mg/kg, po after 15 mins by paw pressure test relative to non-treated control; assay type: functional
Procedure, shortened: (§2)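 Chronic constriction injury: loose ligatures placed on the common sciatic nerve under chloral hydrate; contralateral sham dissection. Tested 14 days after surgery. Paw pressure applied at 32 g/s; threshold taken as the force causing the first struggle; cut-off 250 g; pretest outliers (<40 g or >75 g) excluded. Oral dosing in 10 ml/kg; read at 15, 30 and 45 min; compared with a CMC-treated group.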

[3] = Displacement of [3H]Ro151788 from GABA(A)/BzR in bovine cerebral cortex membrane; assay type: cell membranes, Bos taurus
Procedure, shortened: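 Bovine cerebral cortex membranes in 50 mM Tris-citrate pH 7.4; [3H]flumazenil displacement. Compounds first tested at a fixed 10 µM; Ki determined only when inhibition exceeded 80%, using at least six concentrations. Five experiments run in triplicate; IC50 obtained by iterative curve fitting and converted to Ki with the Cheng–Prusoff equation.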

Rattus norvegicus [4] = assay: Antinociceptive activity in Sprague-Dawley rat mononeuropathy pain model assessed as increase in injured paw pressure at 1 mg/kg, po after 15 mins by paw pressure test relative to non-treated control; assay type: functional; procedure, shortened: as §2
Rattus norvegicus [5] = assay: Antinociceptive activity in Sprague-Dawley rat mononeuropathy pain model assessed as increase in injured paw pressure at 60 mg/kg, po after 30 mins by paw pressure test relative to non-treated control; assay type: functional; procedure, shortened: as §2
Mus musculus = assay: Anticonvulsant activity in Swiss albino mouse […] assessed as protection against intraperitoneally administered pentylenetetrazol-induced seizures at 30 mg/kg, po after 30 mins; assay type: functional
Procedure, shortened: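 Male Swiss albino mice. Compounds given po and PTZ 90 mg/kg injected 30 min later; PTZ was dissolved in 0.9% NaCl saline. Clonic generalized convulsions were recorded over 30 min. Each value is the mean of 10 mice. The methods give the PTZ route as s.c. and the table footnote gives it as ip.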

Rattus norvegicus [6] = assay: Toxicity in Sprague-Dawley rat mononeuropathy pain model assessed as effect on contralateral paw pressure at 60 mg/kg, po after 15 mins by paw pressure test; assay type: organism-based; parameters: dose 60 mg/kg, route oral; conditions: in vivo, 0.25 h; procedure, shortened: as §1
Rattus norvegicus [7] = assay: Antinociceptive activity in Sprague-Dawley rat mononeuropathy pain model assessed as increase in injured paw pressure at 1 mg/kg, po after 30 mins by paw pressure test relative to non-treated control; assay type: functional; procedure, shortened: as §2
Rattus norvegicus [8] = assay: Antinociceptive activity in Sprague-Dawley rat mononeuropathy pain model assessed as increase in injured paw pressure at 1 mg/kg, po after 45 mins by paw pressure test relative to non-treated control; assay type: functional; procedure, shortened: as §2

**Q.** Which Activity (Rattus norvegicus [1]) does the source give for `Cc1cnn2c1n[n+]([O-])c1ccc(OCc3ccccc3)cc12` here?
**A.** 60.6 g

**Q.** And the Activity (Rattus norvegicus [2])?
**A.** 50.1 g

**Q.** What about the Ki [3] of the same molecule?
**A.** 4.66 nM

**Q.** What about the Activity (Rattus norvegicus [4]) of the same molecule?
**A.** 32.3 g

**Q.** And the Activity (Rattus norvegicus [5])?
**A.** 40.8 g

**Q.** What about the Activity (Mus musculus) of the same molecule?
**A.** 10%

**Q.** What about the Activity (Rattus norvegicus [6]) of the same molecule?
**A.** 59.9 g

**Q.** What about the Activity (Rattus norvegicus [7]) of the same molecule?
**A.** 34.5 g

**Q.** What about the Activity (Rattus norvegicus [8]) of the same molecule?
**A.** 30.8 g
